Measured values as given in ChEMBL document CHEMBL2401665, “Design, synthesis and biological studies of novel tubulin inhibitors” (Bioorg Med Chem Lett, 2013).
pIC50: −log10 of the molar value.

How the values were obtained:
MDA-MB-231 = experiment: Cytotoxicity against hormone-independent human MDA-MB-231 cells assessed as growth inhibition by MTS assay; type: functional, cell-based
Procedure, shortened: (§1)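 Cells seeded at 2,500 per well and exposed to a range of compound concentrations. Read-out is the MTS assay […]. IC50 is the mean of 3 independent experiments, each run in triplicate.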

Tubulin = Tubulin (Sus scrofa, UniProt P02554+P02550); experiment: Inhibition of porcine brain tubulin polymerization
PC-3 = experiment: Cytotoxicity against hormone-independent human PC3 cells assessed as growth inhibition by MTS assay; type: functional, cell-based; procedure, shortened: as §1

SMILES | IC50 (Tubulin) | pIC50 (MDA-MB-231) | pIC50 (PC-3)
COc1ccc2c(c1)[nH]c(=O)n2C(=O)c1cc(OC)c(OC)c(OC)c1 | 19140 nM | 6.96 | 6.90
COc1ccc2c(c1)oc(=O)n2C(=O)c1cc(OC)c(OC)c(OC)c1 | – | < 4.70 | < 4.70
COc1ccc2c(c1)NC(=O)/C2=C/c1cc(OC)c(OC)c(OC)c1 | – | 9.06 | –

More lines, main results first:

IC50 (Tubulin) | SMILES | pIC50 (MDA-MB-231) | pIC50 (PC-3)
16400 nM | COc1ccc2c(c1)[nH]c(=O)n2Cc1cc(OC)c(OC)c(OC)c1 | 7.28 | 7.35
> 40000 nM | COc1ccc2c(c1)n(C)c(=O)n2Cc1cc(OC)c(OC)c(OC)c1 | 5.52 | 6.26
> 40000 nM | COc1ccc2c(c1)oc(=O)n2Cc1cc(OC)c(OC)c(OC)c1 | 5.34 | 5.35
ND(Insoluble) | COc1ccc2c(c1)C(=O)C(=O)N2Cc1cc(OC)c(OC)c(OC)c1 | 6.03 | 6.50
31200 nM | COc1ccc2c(c1)CC(=O)N2Cc1cc(OC)c(OC)c(OC)c1 | 6.71 | 6.78
